Here are results for 1 compound from ChEMBL document CHEMBL5260841, “Discovery of N-(4-(6-Acetamidopyrimidin-4-yloxy)phenyl)-2-(2-(trifluoromethyl)phenyl)acetamide (CHMFL-FLT3-335) as a Potent FMS-like Tyrosine Kinase 3 Internal Tandem Duplication (FLT3-ITD) Mutant Selective Inhibitor for Acute Myeloid Leukemia” (J Med Chem, 2019).

For series [1], the system named is MOLM-14. Nature of the series: Induction of cell cycle arrest in human MOLM-14 cells harboring FLT3-ITD mutant assessed as accumulation of cells at G0/G1 phase at 0.1 uM incubated for 24 hrs by RNase/PI staining based flow cytometry analysis. The series is classed as functional. (Flow cytometry measures light scatter and fluorescence of single cells or particles in a stream.)

The nature of series [2]: Cytotoxicity against human PBMC cells assessed as reduction in cell viability at 5 uM. Format: toxicity, cell-based.
A further series has as its system U-937. Nature of the series: Antiproliferative activity against human U-937 cells transfected with wild type FLT3 assessed as cell growth inhibition incubated for 72 hrs by CCK-8 assay. Format: functional. An outline of the steps:
(§1)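 Cells kept at 37 °C, 5% CO2. MV4-11 grown in IMDM with 10% FBS. MOLM13, MOLM14, U937 and HL-60 grown in RPMI 1640 with 10% FBS. OCI-AML-2 grown in α-MEM with 20% FBS. Seeded at 1500-3000 cells/well and exposed to a concentration series for 72 h. Viability read by CCK8 absorbance at 450 nm.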

The next series is described as follows: cells. Particulars: Homo sapiens, AML3; time 72 hrs. Format: functional.
Series [3] deals with Mast/stem cell growth factor receptor Kit (Homo sapiens, UniProt P10721). Nature of the series: Inhibition of KIT (unknown origin) assessed as residual activity at 1 uM preincubated for 60 mins followed by ATP addition and measured after 1 hr by ADP-Glo assay relative to control. Particulars: time 2.0 hrs. (In general: ADP-Glo first removes unused ATP, then detects ADP through luciferase.)

Series [4] deals with BaF3. The series is described as follows: Antiproliferative activity against mouse BaF3 cells transfected with TEL fused FLT3 D835V mutant assessed as cell growth inhibition incubated for 72 hrs by CCK-8 assay. The series is classed as functional. An outline of the steps:
(§2)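 Kinase-transformed isogenic BaF3 lines grown in RPMI 1640 with 10% FBS, 2% L-glutamine and pen/strep at 37 °C, 5% CO2. Seeded at 1500-3000 cells/well and treated with a compound concentration series for 72 h. Viability read by CCK8 absorbance at 450 nm.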
Background: Tetrazolium dyes change colour on reduction, which living cells bring about.

Series [5] deals with MV4-11. Nature of the series: Inhibition of AKT phosphorylation at Ser473 residue in human MV4-11 cells harboring FLT3-ITD mutant incubated for 4 hrs by Western blot analysis. Format: cell-based. Particulars: dose 0.01-3 µM. An outline of the steps: (§3)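 Cells were exposed to the compound at a series of concentrations for 4 h, and whole-cell lysates were analysed by Western blot. MV4-11 cells were grown in IMDM with 10% FBS. MOLM13 and MOLM14 cells were grown in RPMI 1640 with 10% FBS. All cultures were kept at 37 °C with 5% CO2.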

Another series relates to HL-60. The series is described as follows: Antiproliferative activity against human HL-60 cells transfected with wild type FLT3 assessed as cell growth inhibition incubated for 72 hrs by CCK-8 assay. The series is classed as functional. In a few lines:
as §1

Series [6] concerns the target T1, Signal transducer and activator of transcription 5A (Homo sapiens) (UniProt P42229).
T1 sequence (whole entry): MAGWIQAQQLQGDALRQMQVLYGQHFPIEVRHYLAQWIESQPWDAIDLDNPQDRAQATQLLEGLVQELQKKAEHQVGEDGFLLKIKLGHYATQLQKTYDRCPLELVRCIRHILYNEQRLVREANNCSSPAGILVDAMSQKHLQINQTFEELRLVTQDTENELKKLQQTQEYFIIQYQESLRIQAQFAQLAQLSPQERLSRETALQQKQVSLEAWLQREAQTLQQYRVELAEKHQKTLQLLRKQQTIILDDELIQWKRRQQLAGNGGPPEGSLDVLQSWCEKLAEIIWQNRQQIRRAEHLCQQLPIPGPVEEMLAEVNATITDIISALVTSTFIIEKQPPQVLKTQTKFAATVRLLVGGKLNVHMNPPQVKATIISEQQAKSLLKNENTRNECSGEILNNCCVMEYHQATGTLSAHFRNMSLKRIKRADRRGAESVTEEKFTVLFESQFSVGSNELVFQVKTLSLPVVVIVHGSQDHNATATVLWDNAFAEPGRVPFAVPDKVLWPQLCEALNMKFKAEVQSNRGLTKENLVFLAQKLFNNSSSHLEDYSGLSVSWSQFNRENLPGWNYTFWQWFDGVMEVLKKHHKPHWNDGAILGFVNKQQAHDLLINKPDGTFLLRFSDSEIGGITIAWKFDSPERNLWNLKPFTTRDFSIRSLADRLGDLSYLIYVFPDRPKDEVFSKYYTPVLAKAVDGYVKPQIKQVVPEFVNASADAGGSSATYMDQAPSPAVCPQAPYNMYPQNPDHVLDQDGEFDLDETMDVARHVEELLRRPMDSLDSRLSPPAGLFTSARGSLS
The series is described as follows: Inhibition of STAT5 phosphorylation at Tyr694 residue in human MOLM-13 cells harboring FLT3-ITD mutant incubated for 4 hrs by Western blot analysis. The series is classed as cell-based. Particulars: dose 0.01-3 µM. In a few lines:
as §3

In series [7] the test system is MOLM-14. Nature of the series: Induction of apoptosis in human MOLM-14 cells harboring FLT3-ITD mutant assessed as increase in cleaved PARP level incubated for 24 hrs by Western blot analysis. Format: functional, cell-based. Particulars: dose 0.1-3 µM.
Series [8] in a line: Oral bioavailability in Sprague-Dawley rat at 10 mg/kg. The series is classed as ADME, organism-based. Particulars: in vivo. An outline of the steps: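 Sprague-Dawley rats were dosed either intravenously at 1 mg/kg or by oral gavage at 10 mg/kg. Plasma PK parameters were AUC(0-t), AUC(0-∞), MRT(0-t), T1/2, Tmax, Vz, CLz, Cmax and F%. Values are the mean ± SD of three independent animals.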

In series [9] the test system is MOLM-14. The series is described as follows: Inhibition of AKT phosphorylation at Thr308 residue in human MOLM-14 cells harboring FLT3-ITD mutant incubated for 4 hrs by Western blot analysis. The series is classed as cell-based. The following applies: dose 0.01-3 µM. In a few lines:
as §3

Series [10] has as its system BaF3. Nature of the series: Antiproliferative activity against mouse BaF3 cells transfected with TEL fused PDGFRalpha assessed as cell growth inhibition incubated for 72 hrs by CCK-8 assay. Format: functional. In a few lines:
as §2

Series [11] relates to MV4-11. Nature of the series: Antitumor activity against human MV4-11 cells xenografted in nu/nu mouse assessed as inhibition of tumor growth at 100 mg/kg/day, po administered via gavage for 28 days relative to control. The following applies: MV4-11, 672 h, time 28 day, read-out: TGI. The series is classed as functional. In a few lines: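 MV4-11 cells implanted in mice. Once tumours reached a mean of about 200 mm3, mice were dosed orally once daily for 28 days with vehicle or 25, 50 or 100 mg/kg/day. Tumour size and body weight tracked relative to starting values; final tumour weight also recorded.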

Series [12] relates to MOLM-13. The series is described as follows: Downregulation of c-Myc protein expression in human MOLM-13 cells harboring FLT3-ITD mutant incubated for 4 hrs by Western blot analysis. Format: functional, cell-based. Particulars: dose 0.01-3 µM. An outline of the steps: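 MOLM13 and MOLM14 cells exposed to the indicated concentrations for 4 h. Whole-cell lysates analysed by Western blot for c-Myc, alongside FLT3 Tyr589/591, STAT5, AKT and ERK phosphorylation.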

Series [13] relates to MOLM-13. The series is described as follows: Inhibition of AKT phosphorylation at Ser473 residue in human MOLM-13 cells harboring FLT3-ITD mutant incubated for 4 hrs by Western blot analysis. Format: cell-based. The following applies: dose 0.01-3 µM. An outline of the steps: as §3
Series [14] has as its system MV4-11. The series is described as follows: Antitumor activity against human MV4-11 cells xenografted in nu/nu mouse assessed as suppression of cell proliferation administered orally via gavage for 28 days by ki67 staining based immunohistochemical analysis. Format: functional. Particulars: dose 25-100 mg/kg/day, route po, time 28.0 day. In a few lines: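 Tumours taken from MV4-11 xenograft mice after 28 days of daily oral dosing. Tissue stained with HE, Ki-67 (proliferation) and TUNEL (apoptosis), and treated groups compared with the vehicle group.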

The subject of series [15] is MV4-11. Nature of the series: Downregulation of c-Myc protein expression in human MV4-11 cells harboring FLT3-ITD mutant incubated for 4 hrs by Western blot analysis. Format: functional, cell-based. Particulars: dose 0.01-3 µM. In a few lines: as §3

Activity calls are given as the source filed them. No cut-off for these calls is given here.

Sequence of Mast/stem cell growth factor receptor Kit (P10721 whole entry): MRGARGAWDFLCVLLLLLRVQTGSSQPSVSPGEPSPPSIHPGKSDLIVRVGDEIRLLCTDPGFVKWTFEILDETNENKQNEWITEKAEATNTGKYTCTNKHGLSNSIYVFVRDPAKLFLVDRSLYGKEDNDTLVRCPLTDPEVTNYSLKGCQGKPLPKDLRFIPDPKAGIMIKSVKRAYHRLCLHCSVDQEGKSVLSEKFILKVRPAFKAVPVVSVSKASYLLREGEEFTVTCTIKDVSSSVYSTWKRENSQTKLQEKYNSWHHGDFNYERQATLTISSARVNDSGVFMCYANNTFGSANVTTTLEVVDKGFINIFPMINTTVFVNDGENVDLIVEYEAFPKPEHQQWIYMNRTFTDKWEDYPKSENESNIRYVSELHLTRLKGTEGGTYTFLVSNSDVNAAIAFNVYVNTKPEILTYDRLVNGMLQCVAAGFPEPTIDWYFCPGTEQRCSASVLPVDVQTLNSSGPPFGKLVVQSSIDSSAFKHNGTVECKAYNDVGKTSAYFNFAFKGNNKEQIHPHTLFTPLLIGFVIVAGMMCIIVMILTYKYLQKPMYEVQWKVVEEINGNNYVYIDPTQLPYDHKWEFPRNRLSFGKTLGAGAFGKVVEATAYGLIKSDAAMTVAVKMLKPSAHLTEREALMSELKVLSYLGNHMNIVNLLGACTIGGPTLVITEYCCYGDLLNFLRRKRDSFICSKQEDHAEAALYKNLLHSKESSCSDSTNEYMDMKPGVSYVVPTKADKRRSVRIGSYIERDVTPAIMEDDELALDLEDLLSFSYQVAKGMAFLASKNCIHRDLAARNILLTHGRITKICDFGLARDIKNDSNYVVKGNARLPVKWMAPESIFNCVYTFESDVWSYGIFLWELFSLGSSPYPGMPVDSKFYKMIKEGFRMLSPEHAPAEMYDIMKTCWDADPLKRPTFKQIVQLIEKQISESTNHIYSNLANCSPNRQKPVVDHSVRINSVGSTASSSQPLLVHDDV

`CC(=O)Nc1cc(Oc2ccc(NC(=O)Cc3ccccc3C(F)(F)F)cc2)ncn1`: the outcome in the series with MOLM-14 [1] was Active. For the same compound, the Activity result in series [2] was “Non-Toxic”; in [3], 0.05%; with MOLM-14 [7], “Dose-Dependent Effect”; in the series with MOLM-13 [12], “Dose-Dependent Effect”; in the series on MV4-11 [14], “Dose-Dependent Effect”; in the series on MV4-11 [15], “Dose-Dependent Effect”. For the same compound, the GI50 – broadly, the concentration at which growth is held to half of that of the control – in the series on U-937 is more than 10 µM; in “cells” it was more than 10 µM; in the series with BaF3 [4], more than 10 µM; in the series on HL-60 it was more than 10 µM; in the series on BaF3 [10] it was 0.007 µM. For the same compound, the inhibition result (in the series with MV4-11 [5]; in series [6]; with MOLM-14 [9]; with MOLM-13 [13]) was “Dose-Dependent Effect” throughout. In series [8], the F is 171%. For the same compound, the inhibition in vivo at 100 mg/kg/day in the series with MV4-11 [11] was found to be 80%.
